We go through 22 molecules from ChEMBL document CHEMBL1145251, “Synthesis of thiosemicarbazone and 4-thiazolidinone derivatives and their in vitro anti-Toxoplasma gondii activity” (Bioorg Med Chem Lett, 2005).

Assay [1] relates to Vero. As to the kind of experiment: Compound tested on vero cells infected with Toxoplasma gondii after 24 h. Format: functional, cell-based. Conditions: Chlorocebus sabaeus. The method, boiled down: (§1)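 Infected Vero cultures (tachyzoites, 1:10, 24 h at 37 °C beforehand) were exposed 24 h to compound over 0.01–30 mM, as a dilution series (0.1, 1, 10, 20, 30 mM) in triplicate per assay. Trypan blue exclusion was the read-out, and IC50 (mean ± SD) came from non-linear regression.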

Assay [2] concerns Toxoplasma gondii. Nature of the assay: Compound tested on intracellular parasites Toxoplasma gondii in vero cells after 24 h. The class given is functional, organism-based. The gist of the method: as §1
Assay [3] concerns Vero. Nature of the assay: Compound tested for percent reduction of vero cells infected with Toxoplasma gondii after 24 hr at 37 degree Centigrade (Untreated=80). The class given is functional, Chlorocebus sabaeus.
The subject of assay [4] is Toxoplasma gondii. Nature of the assay: Mean number of intracellular parasites in vero cells was determined after treatment with compound (Untreated=627). The class given is functional.
Assay [5] relates to Vero. Nature of the assay: Compound tested for percent reduction of vero cells infected with Toxoplasma gondii after 24 h at 37 degree Celsius (Untreated=76). The class given is functional, Chlorocebus sabaeus.
The test system of assay [6] is Toxoplasma gondii. As to the kind of experiment: Mean number of intracellular parasites in vero cells was determined after treatment with compound (Untreated=768). The class given is functional.
Assay [7] deals with Vero. As to the kind of experiment: Compound tested for percent reduction of vero cells infected with Toxoplasma gondii after 24 hr at 37 degree Centigrade (Untreated=85). The class given is functional, Chlorocebus sabaeus.
For assay [8], the system named is Toxoplasma gondii. As to the kind of experiment: Mean number of intracellular parasites in vero cells was determined after treatment with compound (Untreated=732). The class given is functional.
In assay [9] the test system is Vero. Nature of the assay: Compound tested for percent reduction of vero cells infected with Toxoplasma gondii after 24 hr at 37 degree Centigrade (Untreated=81). Format: functional, Chlorocebus sabaeus.
In assay [10] the test system is Toxoplasma gondii. Nature of the assay: Mean number of intracellular parasites in vero cells was determined after treatment with compound (Untreated=783). Format: functional.
The test system of assay [11] is Toxoplasma gondii. As to the kind of experiment: Mean number of intracellular parasites in vero cells was determined after treatment with compound (Untreated=642). Format: functional.
Assay [12] concerns Vero. As to the kind of experiment: Compound tested for percent of vero cells infected with Toxoplasma gondii after 24 hr at 37 degree Centigrade (Untreated=84).
Assay [13] deals with Vero. Nature of the assay: Compound tested for percent reduction of vero cells infected with Toxoplasma gondii after 24 h at 37 degree Centigrade (Untreated=83). Format: functional, Chlorocebus sabaeus.
For assay [14], the system named is Toxoplasma gondii. Nature of the assay: Mean number of intracellular parasites in vero cells was determined after treatment with compound (Untreated=687). Format: functional.
Assay [15] concerns Vero. As to the kind of experiment: Compound tested for percent reduction of vero cells infected with Toxoplasma gondii after 24 h at 37 degree Celsius (Untreated=65). Format: functional, Chlorocebus sabaeus.
Assay [16] deals with Toxoplasma gondii. As to the kind of experiment: Mean number of intracellular parasites in vero cells was determined after treatment with compound (Untreated=442). Format: functional.
In assay [17] the test system is Toxoplasma gondii. As to the kind of experiment: Mean number of intracellular parasites in vero cells was determined after treatment with compound (Untreated=628). The class given is functional.
The subject of assay [18] is Vero. As to the kind of experiment: Compound tested for percent reduction of vero cells infected with Toxoplasma gondii after 24 h at 37 degree Centigrade (Untreated=89). Format: functional, Chlorocebus sabaeus.
In assay [19] the test system is Toxoplasma gondii. Nature of the assay: Mean number of intracellular parasites in vero cells was determined after treatment with compound (Untreated=683). Format: functional.
The subject of assay [20] is Toxoplasma gondii. Nature of the assay: Mean number of intracellular parasites in vero cells was determined after treatment with compound (Untreated=840). Format: functional.
The subject of assay [21] is Vero. Nature of the assay: Compound tested for percent reduction of vero cells infected with Toxoplasma gondii after 24 hr at 37 degree Centigrade (Untreated=72). The class given is functional, Chlorocebus sabaeus.
For assay [22], the system named is Toxoplasma gondii. Nature of the assay: Mean number of intracellular parasites in vero cells was determined after treatment with compound (Untreated=786). The class given is functional.
Assay [23] has as its system Toxoplasma gondii. Nature of the assay: Mean number of intracellular parasites in vero cells was determined after treatment with compound (Untreated=698). Format: functional.
Assay [24] concerns Vero. Nature of the assay: Compound tested for percent reduction of vero cells infected with Toxoplasma gondii after 24 h at 37 degree Celsius (Untreated=86). Format: functional, Chlorocebus sabaeus.
The test system of assay [25] is Toxoplasma gondii. Nature of the assay: Mean number of intracellular parasites in vero cells was determined after treatment with compound (Untreated=663). The class given is functional.
Assay [26] relates to Vero. As to the kind of experiment: Compound tested for percent reduction of vero cells infected with Toxoplasma gondii after 24 h at 37 degree Celsius (Untreated=87). The class given is functional, Chlorocebus sabaeus.
Assay [27] deals with Toxoplasma gondii. As to the kind of experiment: Mean number of intracellular parasites in vero cells was determined after treatment with compound (Untreated=726). Format: functional.
Assay [28] has as its system Toxoplasma gondii. As to the kind of experiment: Mean number of intracellular parasites in vero cells was determined after treatment with compound (Untreated=888). Format: functional.
Assay [29] can be described thus: Mean number of intracellular parasites in vero cells was determined after treatment with compound (Untreated=852). Format: functional, Toxoplasma gondii.
Assay [30] concerns Toxoplasma gondii. Nature of the assay: Mean number of intracellular parasites in vero cells was determined after treatment with compound (Untreated=913). Format: functional.

Broadly, the IC50 is the concentration that inhibits the measured activity by half. On to `CCN1C(=O)C(CC(=O)O)S/C1=N\N=C\c1ccc([N+](=O)[O-])cc1` (centres undefined), for which the IC50 in assay [1] turned out to be 2000 µM; in assay [2], 500 µM. The molecule also returned a Reduction in [3] of 7%. Further, the “Mean number of parasites” value in [4] turned out to be 2.
Take `N/C(S)=N/N=C/c1cccc([N+](=O)[O-])c1`: the IC50 in assay [1] worked out at 2000 µM; in assay [2] it was 100 µM. This molecule also showed a Reduction in assay [5] of 4%. In assay [6], the “Mean number of parasites” value was 3.
For `CCN1C(=O)C(CC(=O)O)S/C1=N\N=C\c1cccc([N+](=O)[O-])c1` (centres undefined), in assay [7], the Reduction is listed as 19%. Moreover, in assay [8], the “Mean number of parasites” value was determined as 3.
As to `CC/N=C(/S)N/N=C/c1ccccc1[N+](=O)[O-]`, the IC50 in [1] came out at 2000 µM; in [2], 500 µM. Also, in [9], the Reduction turned out to be 8%. Also, the “Mean number of parasites” value in assay [10] is 1.
On to `C/N=C(/S)N/N=C/c1cccc([N+](=O)[O-])c1`, for which the IC50 came out at 1500 µM in [1] and 500 µM in assay [2]. Moreover, the “Mean number of parasites” value in assay [11] is 1. In assay [12], this molecule registered an Infected cells of 9%.
`O=C(O)CC1S/C(=N\N=C\c2ccccc2[N+](=O)[O-])N(c2ccccc2)C1=O` (centres undefined) came in with a Reduction in [13] of 8%. Further, in assay [14], the “Mean number of parasites” value is 2.
In the case of `O=[N+]([O-])c1cccc(/C=N/N=C(\S)Nc2ccccc2)c1`, the IC50 was 1000 µM in assay [1] and 80 µM in [2]. In assay [15], this molecule displayed a Reduction of 7%. The “Mean number of parasites” value in assay [16] worked out at 11.
Turning to `Nc1ccc(S(=O)(=O)Nc2ncccn2)cc1` [SULFADIAZINE], the results for the IC50 in [1] and in assay [2] were 90 µM and 100 µM, respectively.
The molecule `CN1C(=O)C(CC(=O)O)S/C1=N\N=C\c1cccc([N+](=O)[O-])c1` (centres undefined) displayed a Reduction in [7] of 11%. In addition, the “Mean number of parasites” value in [17] stood at 2.
As to `C/N=C(/S)N/N=C/c1ccc([N+](=O)[O-])cc1`, the IC50 is 10000 µM in assay [1] and 3000 µM in assay [2]. In assay [18], this molecule registered a Reduction of 12%. In assay [19], the “Mean number of parasites” value is 72.
In the case of `O=C(O)CC1SC(N/N=C/c2cccc([N+](=O)[O-])c2)=NC1=O` (centres undefined), the values for the half-inhibitory concentration (IC50) in assay [1] and in [2] were 2000 µM and 500 µM, respectively. The same molecule gave a Reduction in assay [3] of 15%. Also, in assay [20], the “Mean number of parasites” value turned out to be 4.
Turning to `O=C(O)CC1S/C(=N\N=C\c2cccc([N+](=O)[O-])c2)N(c2ccccc2)C1=O` (centres undefined), in [21], the Reduction is reported as 13%. In assay [22], the “Mean number of parasites” value turned out to be 2.
`N/C(S)=N/N=C/c1ccc([N+](=O)[O-])cc1`: the values for the IC50 in [1] and in assay [2] were 1500 µM and 500 µM, respectively. Besides, the Reduction in assay [15] is recorded as 5%. Also, in assay [23], the “Mean number of parasites” value came out at 4.
Consider `CCN1C(=O)C(CC(=O)O)S/C1=N\N=C\c1ccccc1[N+](=O)[O-]` (centres undefined), for which the Reduction in assay [24] is recorded as 14%. Also, the “Mean number of parasites” value in assay [25] was found to be 3.
Turning to `CN1C(=O)C(CC(=O)O)S/C1=N\N=C\c1ccc([N+](=O)[O-])cc1` (centres undefined), the Reduction in assay [26] is given as 13%. In [27], the “Mean number of parasites” value worked out at 2.
`O=[N+]([O-])c1ccccc1/C=N/N=C(\S)Nc1ccccc1`: the IC50 was determined as 1000 µM in assay [1] and 500 µM in [2]. Moreover, the “Mean number of parasites” value in [11] was 3. In assay [12], this molecule yielded an Infected cells of 7%.
With `CC/N=C(/S)N/N=C/c1cccc([N+](=O)[O-])c1`, the IC50 in assay [1] stood at 1000 µM; in assay [2], 80 µM. In assay [5], this molecule yielded a Reduction of 7%. Besides, the “Mean number of parasites” value in assay [6] is listed as 5.
With `CN1C(=O)C(CC(=O)O)S/C1=N\N=C\c1ccccc1[N+](=O)[O-]` (centres undefined), the IC50 in [1] came out at 2000 µM; in assay [2], 500 µM. For the same molecule, in [28], the “Mean number of parasites” value came out at 3. The molecule further gave an Infected cells in [12] of 15%.
For `CC/N=C(/S)N/N=C/c1ccc([N+](=O)[O-])cc1`, the figures for the IC50 in assay [1] and in assay [2] were 2500 µM and 500 µM, respectively. The Reduction in assay [24] turned out to be 17%. Also, the “Mean number of parasites” value in [29] came to 9.
Take `C/N=C(/S)N/N=C/c1ccccc1[N+](=O)[O-]`: the IC50 in assay [1] stood at 2000 µM; in assay [2] it was 500 µM. This molecule also showed a Reduction in [9] of 9%. For the same molecule, in assay [10], the “Mean number of parasites” value is 2.
In the case of `NC(=O)NO` [HYDROXYUREA], the IC50 in [1] and in assay [2] was 100 µM in each case. In [3], this molecule yielded a Reduction of 26%. The “Mean number of parasites” value in assay [30] came to 186.
In the case of `O=C(O)CC1SC(N/N=C/c2ccc([N+](=O)[O-])cc2)=NC1=O` (centres undefined), the IC50 in [1] turned out to be 2500 µM; in assay [2], 500 µM. Also, in assay [7], the Reduction is 16%. Moreover, the “Mean number of parasites” value in [8] amounted to 4.
